Drawing on ChEMBL document CHEMBL1125395, “Development of high-affinity 5-HT3 receptor antagonists. 1. Initial structure-activity relationship of novel benzamides” (J Med Chem, 1992), this text covers Ki, ED50 and ED100 for 18 compounds.

As a reminder, the Ki is a measure of affinity in units of concentration, obtained from inhibition or displacement. One may read the ED50 as the dose at which the effect has come halfway, by size or by number of responders. The low end stands for an effect at a small dose, the high end for a need for a large dose.

In experiment [1] the target is T1, Serotonin 3 (5-HT3) receptor (Rattus norvegicus, UniProt P35563+Q9JJ16).
T1 sequence (P35563 whole entry): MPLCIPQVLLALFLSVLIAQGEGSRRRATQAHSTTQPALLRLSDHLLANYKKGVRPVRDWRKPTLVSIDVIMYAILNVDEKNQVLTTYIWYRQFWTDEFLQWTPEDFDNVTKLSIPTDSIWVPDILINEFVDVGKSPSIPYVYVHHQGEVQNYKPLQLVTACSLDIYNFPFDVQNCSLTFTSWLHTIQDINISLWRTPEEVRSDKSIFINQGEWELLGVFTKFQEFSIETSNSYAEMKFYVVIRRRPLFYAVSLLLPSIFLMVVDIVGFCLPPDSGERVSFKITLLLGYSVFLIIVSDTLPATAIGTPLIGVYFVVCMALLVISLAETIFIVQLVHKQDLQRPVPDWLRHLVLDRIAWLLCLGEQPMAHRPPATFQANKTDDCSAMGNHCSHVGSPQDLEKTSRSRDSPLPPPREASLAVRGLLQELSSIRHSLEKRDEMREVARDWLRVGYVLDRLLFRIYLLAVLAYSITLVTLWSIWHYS
T1 sequence (Q9JJ16 whole entry): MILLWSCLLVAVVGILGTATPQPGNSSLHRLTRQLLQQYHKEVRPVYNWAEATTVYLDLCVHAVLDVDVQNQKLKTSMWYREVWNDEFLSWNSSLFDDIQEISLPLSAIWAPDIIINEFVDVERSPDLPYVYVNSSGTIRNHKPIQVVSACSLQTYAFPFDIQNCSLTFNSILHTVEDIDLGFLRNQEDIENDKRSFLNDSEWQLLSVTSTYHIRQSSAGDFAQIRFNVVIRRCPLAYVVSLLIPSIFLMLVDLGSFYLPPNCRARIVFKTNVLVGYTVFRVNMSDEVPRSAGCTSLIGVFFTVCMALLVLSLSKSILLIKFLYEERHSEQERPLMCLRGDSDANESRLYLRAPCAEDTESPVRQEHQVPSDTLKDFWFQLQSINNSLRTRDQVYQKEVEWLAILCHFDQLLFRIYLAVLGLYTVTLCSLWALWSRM
Put plainly: Displacement of the 5-hydroxytryptamine 3 receptor ligand [3H]GR-65630 from rat brain cortical membranes. The class given is cell membranes, Membrane. In outline: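 Entorhinal cortex from frozen rat brains homogenized, spun 40000g 10 min in HEPES buffer (25 mM HEPES, CaCl2 5 mM, pH 7.4). Filtration, Tris pH 7.7 washes, scintillation counting. Four-six concentrations in triplicate; Ki via Cheng-Prusoff.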

The test system of experiment [2] is Mustela putorius furo. Nature of the experiment: Antiemetic activity (intravenous administration) against cisplatin-induced emesis in ferret, as the dose required to reduce emetic episodes to 50% of control value. The class given is functional. Put shortly: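 Castrated male Fitch ferrets (1-2 kg, nonfasted), jugular catheter implanted ≥48 h prior. Compound in 0.9% saline iv (2 mL/kg) 30 min before and 45 min after cisplatin 3 mg/kg iv. Emetic episodes counted for 4 h post-cisplatin, % inhibition vs vehicle controls run in tandem; dose halving episodes from 4-10 animals/dose, ≥3 doses, 95% confidence limits.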

The subject of experiment [3] is Mustela putorius furo. Nature of the experiment: Antiemetic activity (intravenous administration) against cisplatin-induced emesis in ferret, as the dose required to increase latency to first emetic bout by 100%. The format is functional. In outline:
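Nonfasted castrated male Fitch ferrets (1-2 kg) with jugular vein catheter implanted under pentobarbital ≥48 h earlier. Drug in 0.9% saline, 2 mL/kg iv, 30 min before and 45 min after cisplatin (3 mg/kg iv). Emetic latency recorded over 4 h; % increase vs tandem vehicle; dose raising mean latency 100%. 3-12 ferrets/dose, ≥3 doses, 95% confidence limits.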

Experiment [4] concerns Mustela putorius furo. Nature of the experiment: Antiemetic activity (oral administration) against cisplatin-induced emesis in ferret, as the dose required to increase latency to first emetic bout by 50%. The class given is functional. Put shortly:
(§1)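 Nonfasted castrated male Fitch ferrets (1-2 kg), each used once. Drug dissolved/suspended in 0.5% methylcellulose in gelatin capsule, given po 60 min before cisplatin 3 mg/kg iv (via jugular catheter). Vehicle controls in tandem. Observed 4 h; emetic episodes and latency to first bout recorded. ED50 from 3-12 animals per dose, at least 3 doses, with 95% confidence limits.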

Experiment [5] deals with Mustela putorius furo. Put plainly: Antiemetic activity (oral administration) against cisplatin-induced emesis in ferret, as the dose required to reduce emetic episodes to 50% of control value. The format is functional. Put shortly:
as §1

Compound `CC1(C)CCCc2cc(Cl)cc(C(=O)NC3CN4CCC3CC4)c2O1` (stereo unspecified) came in with a Ki in experiment [1] of 15.6 nM.

In the case of `O=C(NC1CN2CCC1CC2)c1cccc2c1OCCCC2` (stereo unspecified), in experiment [1], the inhibitory constant (Ki) stood at 13.8 nM. This Ki and that of the compound before are within 1.5-fold of each other.

The compound `O=C(NC1CN2CCC1CC2)c1cc(Cl)cc2c1OCCCCC2` (stereo unspecified) registered a Ki in experiment [1] of 4.7 nM.

Turning to `COc1ccc(Cl)cc1C(=O)NC1CN2CCC1CC2` (stereo unspecified), in experiment [1], the Ki was 46.8 nM.

Consider `O=C(NC1CN2CCC1CC2)c1cc(Cl)cc2c1OC1(CCCCC1)C2` (stereo unspecified), for which the ED50 with Mustela putorius furo [2] came out at 0.002 mg/kg. Also, in the experiment with Mustela putorius furo [3], the ED100 came to 0.006 mg/kg. For the same compound, in experiment [1], the Ki was 1.07 nM.

`O=C(NC1CCN2CCCC1C2)c1cc(Cl)cc2c1OCCCC2` (stereo unspecified) had a Ki in experiment [1] of 63 nM.

On to `O=C(N[C@H]1CN2CCC1CC2)c1cc(Cl)cc2c1OC1(CCCCC1)C2`, for which the 50% effective dose (ED50) in the experiment with Mustela putorius furo [2] was 0.099 mg/kg. This compound also yielded an ED100 in the experiment with Mustela putorius furo [3] of 0.055 mg/kg. Besides, in experiment [1], the inhibitory constant (Ki) is 0.89 nM.

With `O=C(N[C@@H]1CN2CCC1CC2)c1cc(Cl)cc2c1OC1(CCCCC1)C2`, the ED50 with Mustela putorius furo [2] is 0.009 mg/kg; in the experiment with Mustela putorius furo [4] it was 0.004 mg/kg; in the experiment on Mustela putorius furo [5], 0.009 mg/kg. Besides, in the experiment with Mustela putorius furo [3], the ED100 is 0.005 mg/kg. Further, in experiment [1], the inhibitory constant (Ki) stood at 0.19 nM.

`Nc1c(Cl)cc2c(c1C(=O)NC1CN3CCC1CC3)OCCCC2` (stereo unspecified) yielded a Ki in experiment [1] above 100 nM.

In experiment [1], `COc1c(C(=O)NC2CN3CCC2CC3)cc(Cl)cc1C1CCCCC1` (stereo unspecified) came in with an inhibition constant Ki of 6.09 nM.

Consider `CCC(C)Oc1c(C(=O)NC2CN3CCC2CC3)cc(Cl)cc1C1CCCCC1` (stereo unspecified), for which the Ki in experiment [1] was above 30 nM.

`O=C(NC1CN2CCC1CC2)c1cc(Cl)cc2c1OCCCC2` (stereo unspecified) had an inhibition constant Ki in experiment [1] of 1.22 nM.

The compound `O=C(NC1CN2CCC1CC2)c1cc(Br)cc2c1OCCCC2` (stereo unspecified) had a Ki in experiment [1] of 2.16 nM.

`CN1CC2CCC1CC(OC(=O)c1c[nH]c3ccccc13)C2` (stereo unspecified): in experiment [1], the inhibition constant (Ki) came out at 1.66 nM. The Ki values of the last two compounds are within 1.5-fold of each other.

With `CN1C2CCCC1CC(NC(=O)c1nn(C)c3ccccc13)C2` (stereo unspecified) [GRANISETRON], the ED50 in the experiment on Mustela putorius furo [2] is 0.226 mg/kg; in the experiment with Mustela putorius furo [4], 0.117 mg/kg; in the experiment with Mustela putorius furo [5], 0.119 mg/kg. In addition, in the experiment on Mustela putorius furo [3], the ED100 was 0.082 mg/kg.

As to `CCN(CC)CCNC(=O)c1cc(Cl)c(N)cc1OC` [METOCLOPRAMIDE], the median effective dose (ED50) is 1.45 mg/kg with Mustela putorius furo [2], above 5 mg/kg in the experiment on Mustela putorius furo [4] and 6.17 mg/kg with Mustela putorius furo [5]. In the experiment with Mustela putorius furo [3], this compound returned an ED100 of 2.1 mg/kg. The compound further showed a Ki in experiment [1] of 995 nM.

As for `Cc1nccn1CC1CCc2c(c3ccccc3n2C)C1=O` (stereo unspecified) [ONDANSETRON], the results for the ED50 in the experiment with Mustela putorius furo [2], with Mustela putorius furo [4] and in the experiment with Mustela putorius furo [5] were 0.008 mg/kg, 0.031 mg/kg and 0.28 mg/kg, respectively. This compound displayed an ED100 in the experiment on Mustela putorius furo [3] of 0.015 mg/kg.

In experiment [1], `COc1cc(N)c(Cl)cc1C(=O)NC1CN2CCC1CC2` (stereo unspecified) [ZACOPRIDE] yielded a Ki of 1.5 nM.
